Among the data in ChEMBL document CHEMBL4152211, “Discovery of novel Methylsulfonyl phenyl derivatives as potent human Cyclooxygenase-2 inhibitors with effective anticonvulsant action: Design, synthesis, in-silico, in-vitro and in-vivo evaluation” (Eur J Med Chem, 2018) are Activity, IC50 and inhibition values, retold here.

Data set [1] concerns Rattus norvegicus. The data set is described as follows: Toxicity in Wistar rat assessed as basophils level at 200 mg/kg, po for 14 days (reference value: 0 +/0%). Format: organism-based. As to conditions: in vivo, 336 h.
In data set [2] the test system is Mus musculus. The data set is described as follows: Anticonvulsant activity in Swiss albino mouse assessed as protection against subcutaneous pentylenetetrazole-induced seizures at 5 mg/kg, ip administered 6 hrs prior to PTZ challenge and measured after 30 mins. As to conditions: in the assay text read “30 mg/kg” for “5 mg/kg”. It counts as functional. In short, it runs like this:
(§1)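 Mice get a single i.p. dose, then PTZ 85 mg/kg s.c. at 0.5, 1, 2, 3, 4 or 6 h after dosing. Seizure protection is recorded at each interval as percentage of six Swiss Albino mice protected.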

Data set [3] deals with Rattus norvegicus. The data set is described as follows: Toxicity in Wistar rat assessed as platelet level at 200 mg/kg, po for 14 days (reference value: 1119 +/- 142.9 10^3/mm3). It counts as organism-based. The conditions noted are these: in vivo, 336 h.
Data set [4] relates to Rattus norvegicus. Description: Anxiolytic activity in ip dosed PTZ-kindled Wistar rat assessed as time spent in light zone by light-dark test (reference value: 3.05 +/- 1.25%). It counts as functional.
For data set [5], the target named is T1, Prostaglandin G/H synthase 2 (Homo sapiens, UniProt P35354).
T1 sequence (P35354 whole entry): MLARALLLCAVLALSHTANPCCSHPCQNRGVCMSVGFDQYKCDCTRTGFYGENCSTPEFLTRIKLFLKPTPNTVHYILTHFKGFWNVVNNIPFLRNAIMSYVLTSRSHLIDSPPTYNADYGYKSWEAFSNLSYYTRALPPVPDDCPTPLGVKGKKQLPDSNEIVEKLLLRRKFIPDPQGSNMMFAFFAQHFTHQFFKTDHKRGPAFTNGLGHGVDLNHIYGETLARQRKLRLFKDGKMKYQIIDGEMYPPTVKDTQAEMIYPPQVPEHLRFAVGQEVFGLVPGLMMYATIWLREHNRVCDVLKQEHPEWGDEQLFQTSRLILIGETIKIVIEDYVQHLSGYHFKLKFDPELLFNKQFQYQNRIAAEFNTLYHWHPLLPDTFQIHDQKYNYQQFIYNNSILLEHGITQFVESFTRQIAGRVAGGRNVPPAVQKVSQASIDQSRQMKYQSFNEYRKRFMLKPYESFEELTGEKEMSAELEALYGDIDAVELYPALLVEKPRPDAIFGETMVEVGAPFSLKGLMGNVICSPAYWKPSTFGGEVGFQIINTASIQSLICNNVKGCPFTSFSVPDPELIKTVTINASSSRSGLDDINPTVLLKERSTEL
Description: Inhibition of human recombinant COX2 using arachidonic acid as substrate preincubated for 5 mins followed by substrate addition and measured after 2 mins by ADPH probe-based fluorescence assay. In short, it runs like this: (§2)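 Kit assay in 100 mM Tris-HCl pH 8.0. Enzyme, heme and inhibitor (DMSO stocks) are incubated 5 min at room temperature. ADPH is added, then arachidonic acid starts the reaction. After 2 min, fluorescence is read at ex 535/em 590 nm. Percent inhibition is taken versus the 100% activity well, background wells included. IC50 is derived from percentage inhibition, mean of three independent experiments.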

Data set [6] has as its system Rattus norvegicus. The data set is described as follows: Cognitive enhancing effect in ip dosed PTZ-kindled Wistar rat assessed as exploration preference by novel object recognition test (reference value: 5.7%). It counts as functional.
In data set [7] the target is T2, Prostaglandin G/H synthase 2 (Homo sapiens) (UniProt P35354).
T2 sequence (whole entry): T1 sequence (P35354 whole entry)
The data set is described as follows: Inhibition of human recombinant COX2 at 10 uM using arachidonic acid as substrate preincubated for 5 mins followed by substrate addition and measured after 2 mins by ADPH probe-based fluorescence assay relative to control. In a few lines:
as §2

In data set [8] the test system is Mus musculus. The data set is described as follows: Anticonvulsant activity in Swiss albino mouse assessed as protection against subcutaneous pentylenetetrazole-induced seizures at 5 mg/kg, ip administered 3 hrs prior to PTZ challenge and measured after 30 mins. Format: functional. The conditions noted are these: in the assay text read “30 mg/kg” for “5 mg/kg”. In short, it runs like this:
as §1

The test system of data set [9] is Rattus norvegicus. The data set is described as follows: Toxicity in Wistar rat assessed as neutrophil level at 200 mg/kg, po for 14 days (reference value: 17.33 +/- 3.21%). Format: organism-based. As to conditions: in vivo, 336 h.
Data set [10] concerns Rattus norvegicus. Description: Toxicity in Wistar rat assessed as TLC level at 200 mg/kg, po for 14 days (reference value: 7.23 +/- 1 10^3/mm3). Format: organism-based. As to conditions: in vivo, 336 h.
For data set [11], the system named is Rattus norvegicus. Description: Toxicity in Wistar rat assessed as effect on calcium level at 200 mg/kg, po for 14 days. Format: organism-based. As to conditions: in vivo, 336 h.
Data set [12] deals with Rattus norvegicus. Description: Toxicity in Wistar rat assessed as effect on sodium level at 200 mg/kg, po for 14 days. It counts as organism-based. As to conditions: in vivo, 336 h.
For data set [13], the system named is Rattus norvegicus. The data set is described as follows: Toxicity in Wistar rat assessed as effect on potassium level at 200 mg/kg, po for 14 days. Format: organism-based. The conditions noted are these: in vivo, 336 h.
Data set [14] relates to Rattus norvegicus. The data set is described as follows: Toxicity in Wistar rat assessed as effect on phosphorous level at 200 mg/kg, po for 14 days. It counts as organism-based. As to conditions: in vivo, 336 h.
In data set [15] the test system is Mus musculus. The data set is described as follows: Anticonvulsant activity in Swiss albino mouse assessed as protection against subcutaneous pentylenetetrazole-induced seizures at 5 mg/kg, ip administered 2 hrs prior to PTZ challenge and measured after 30 mins. Format: functional. The conditions noted are these: in the assay text read “30 mg/kg” for “5 mg/kg”. In short, it runs like this: as §1

On to `Cc1ccc(NC(=S)NNC(=O)Nc2ccc(S(C)(=O)=O)cc2)cc1`, for which the Activity in the data set on Rattus norvegicus [1] was 0.5%; in the data set on Mus musculus [2], 67%; with Rattus norvegicus [3], 990 ×10³ /mm3; with Rattus norvegicus [4], 13.3%; in the data set with Rattus norvegicus [6] it was 3.9%; with Mus musculus [8] it was 83%. Also, the Activity is reported as 21.5% in the data set on Rattus norvegicus [9]; 6.25 ×10³ /mm3 in the data set on Rattus norvegicus [10]; “Non-Toxic” with Rattus norvegicus [11]; “Non-Toxic” with Rattus norvegicus [12]; “Non-Toxic” in the data set with Rattus norvegicus [13]; “Non-Toxic” in the data set with Rattus norvegicus [14]. Further, the Activity with Mus musculus [15] stood at 67%. In addition, the IC50 in data set [5] was 2150 nM. The inhibition in data set [7] is 75%.

For orientation: IC50 means the concentration that gives 50% inhibition. By inhibition is commonly meant the drop in the measured response relative to a control, in per cent.
